According to ChEMBL document CHEMBL1122341, “Prostaglandin isosteres. 2. Chain-modified thiazolidinone prostaglandin analogues as renal vasodilators” (1983):

What was measured:
Canis familiaris [1] = test: Percent change in renal resistance in anesthetized dogs after infusion of compound at 25 nM/kg/min; assay type: functional, Canis lupus familiaris
Canis familiaris [2] = test: Percent change in renal resistance in anesthetized dogs after infusion of compound at 50 nM/kg/min; assay type: functional, Canis lupus familiaris
Canis familiaris [3] = test: Effect on renal blood flow in conscious dogs dosed at 5 mg/kg, observed at 3-4 h; assay type: functional, Canis lupus familiaris
Procedure, shortened: (§1)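 Conscious dogs; aortic catheter for blood pressure and heart rate, with renal and lower aortic blood flow monitored. After a 30-min control period the compound was given orally and the variables were followed for a further 5 h, recorded every 2 min. Readings were averaged over the control period and each hourly postdose period; means ± SE.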

Canis familiaris [4] = test: Effect on renal blood flow in conscious dogs dosed at 5 mg/kg, observed at 4-5 h; assay type: functional, Canis lupus familiaris; procedure, shortened: as §1
Canis familiaris [5] = test: Effect on renal plasma flow in conscious dogs dosed at 0.05 mg/kg (post-treatment); assay type: functional, Canis lupus familiaris
Procedure, shortened: (§2)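 Trained conscious female mongrel dogs, postabsorptive, given 500 mL tap water orally 1-1.5 h beforehand. Effective renal plasma flow was taken as renal p-aminohippurate clearance: priming 8 mg/kg iv, then 0.3 (mg/kg)/min in isotonic NaCl. Two 30-min control clearance periods, a single iv dose (Na salt, aqueous), then four 30-min periods. Plasma sampled at midpoints; means ± SEM.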

Canis familiaris [6] = test: Effect on renal plasma flow in conscious dogs dosed at 0.05 mg/kg (pretreatment); assay type: functional, Canis lupus familiaris; procedure, shortened: as §2
Canis familiaris [7] = test: Effect on renal plasma flow in conscious dogs dosed at 0.1 mg/kg (post-treatment); assay type: functional, Canis lupus familiaris; procedure, shortened: as §2
Canis familiaris [8] = test: Effect on renal plasma flow in conscious dogs dosed at 0.1 mg/kg (pretreatment); assay type: functional, Canis lupus familiaris; procedure, shortened: as §2
Canis familiaris [9] = test: Effect on renal plasma flow in conscious dogs dosed at 0.2 mg/kg (post-treatment); assay type: functional, Canis lupus familiaris; procedure, shortened: as §2
Canis familiaris [10] = test: Effect on renal plasma flow in conscious dogs dosed at 0.2 mg/kg (pretreatment); assay type: functional, Canis lupus familiaris; procedure, shortened: as §2
Canis familiaris [11] = test: Effect on lower arterial blood pressure in conscious dogs dosed at 5 mg/kg, observed at 0-1 h; assay type: functional, Canis lupus familiaris; procedure, shortened: as §1
Canis familiaris [12] = test: Effect on lower arterial blood pressure in conscious dogs dosed at 5 mg/kg, observed at 1-2 h; assay type: functional, Canis lupus familiaris; procedure, shortened: as §1
Canis familiaris [13] = test: Effect on lower arterial blood pressure in conscious dogs dosed at 5 mg/kg, observed at 2-3 h; assay type: functional, Canis lupus familiaris; procedure, shortened: as §1
Canis familiaris [14] = test: Effect on lower arterial blood pressure in conscious dogs dosed at 5 mg/kg, observed at 3-4 h; assay type: functional, Canis lupus familiaris; procedure, shortened: as §1
Canis familiaris [15] = test: Effect on lower arterial blood pressure in conscious dogs dosed at 5 mg/kg, observed at 4-5 h; assay type: functional, Canis lupus familiaris; procedure, shortened: as §1
Canis familiaris [16] = test: Effect on heart rate in conscious dogs dosed at 5 mg/kg, observed at 0-1 h; assay type: functional, Canis lupus familiaris; procedure, shortened: as §1
Canis familiaris [17] = test: Effect on heart rate in conscious dogs dosed at 5 mg/kg, observed at 1-2 h; assay type: functional, Canis lupus familiaris; procedure, shortened: as §1
Canis familiaris [18] = test: Effect on heart rate in conscious dogs dosed at 5 mg/kg, observed at 2-3 h; assay type: functional, Canis lupus familiaris; procedure, shortened: as §1
Canis familiaris [19] = test: Effect on heart rate in conscious dogs dosed at 5 mg/kg, observed at 3-4 h; assay type: functional, Canis lupus familiaris; procedure, shortened: as §1
Canis familiaris [20] = test: Effect on heart rate in conscious dogs dosed at 5 mg/kg, observed at 4-5 h; assay type: functional, Canis lupus familiaris; procedure, shortened: as §1
Canis familiaris [21] = test: Effect on lower aortic blood flow in conscious dogs dosed at 5 mg/kg, observed at 0-1 h; assay type: functional, Canis lupus familiaris, Aorta; procedure, shortened: as §1
Canis familiaris [22] = test: Effect on lower aortic blood flow in conscious dogs dosed at 5 mg/kg, observed at 1-2 h; assay type: functional, Canis lupus familiaris, Aorta; procedure, shortened: as §1
Canis familiaris [23] = test: Effect on lower aortic blood flow in conscious dogs dosed at 5 mg/kg, observed at 2-3 h; assay type: functional, Canis lupus familiaris, Aorta; procedure, shortened: as §1
Canis familiaris [24] = test: Effect on lower aortic blood flow in conscious dogs dosed at 5 mg/kg, observed at 3-4 h; assay type: functional, Canis lupus familiaris, Aorta; procedure, shortened: as §1
Canis familiaris [25] = test: Effect on lower aortic blood flow in conscious dogs dosed at 5 mg/kg, observed at 4-5 h; assay type: functional, Canis lupus familiaris, Aorta; procedure, shortened: as §1
Canis familiaris [26] = test: Effect on renal blood flow in conscious dogs dosed at 5 mg/kg, observed at 0-1 h; assay type: functional, Canis lupus familiaris; procedure, shortened: as §1
Canis familiaris [27] = test: Effect on renal blood flow in conscious dogs dosed at 5 mg/kg, observed at 1-2 h; assay type: functional, Canis lupus familiaris, Kidney; procedure, shortened: as §1
Canis familiaris [28] = test: Percent change in renal plasma flow in conscious dogs dosed at 0.1 mg/kg; assay type: functional, Canis lupus familiaris; procedure, shortened: as §2
Canis familiaris [29] = test: Percent change in renal plasma flow in conscious dogs dosed at 0.2 mg/kg; assay type: functional, Canis lupus familiaris; procedure, shortened: as §2
Canis familiaris [30] = test: Percent change in renal plasma flow in conscious dogs dosed at 0.05 mg/kg; assay type: functional, Canis lupus familiaris; procedure, shortened: as §2
Canis familiaris [31] = test: Effect on renal blood flow in conscious dogs dosed at 5 mg/kg, observed at 2-3 h; assay type: functional, Canis lupus familiaris, Kidney; procedure, shortened: as §1
Canis familiaris [32] = test: Percent change in renal resistance in anesthetized dogs after infusion of compound at 10 nM/kg/min; assay type: functional, Canis lupus familiaris
Procedure, shortened: (§3)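 Vinbarbital-anesthetized dogs with an electromagnetic flow probe on the left renal artery and an aortic catheter for pressure. Saline was infused intrarenally for 30 min as pretreatment. Percent change was calculated from the maximum decrease in renal resistance versus pretreatment.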

Canis familiaris [33] = test: Effect on renal plasma flow in conscious dogs dosed at 0.4 mg/kg (post-treatment); assay type: functional, Canis lupus familiaris; procedure, shortened: as §2
Canis familiaris [34] = test: Effect on renal plasma flow in conscious dogs dosed at 0.4 mg/kg (pretreatment); assay type: functional, Canis lupus familiaris; procedure, shortened: as §2
Canis familiaris [35] = test: Effect on renal plasma flow in conscious dogs dosed at 10 mg/kg (post-treatment); assay type: functional, Canis lupus familiaris; procedure, shortened: as §2
Canis familiaris [36] = test: Effect on renal plasma flow in conscious dogs dosed at 10 mg/kg (pretreatment); assay type: functional, Canis lupus familiaris; procedure, shortened: as §2
Canis familiaris [37] = test: Percent change in renal plasma flow in conscious dogs dosed at 0.4 mg/kg; assay type: functional, Canis lupus familiaris; procedure, shortened: as §2
Canis familiaris [38] = test: Percent change in renal plasma flow in conscious dogs dosed at 10 mg/kg; assay type: functional, Canis lupus familiaris; procedure, shortened: as §2
Canis familiaris [39] = test: Effect on renal plasma flow in conscious dogs dosed at 0.025 mg/kg (pretreatment); assay type: functional, Canis lupus familiaris; procedure, shortened: as §2
Canis familiaris [40] = test: Effect on renal plasma flow in conscious dogs dosed at 0.025 mg/kg (post-treatment); assay type: functional, Canis lupus familiaris; procedure, shortened: as §2
Canis familiaris [41] = test: Percent change in renal plasma flow in conscious dogs dosed at 0.025 mg/kg; assay type: functional, Canis lupus familiaris; procedure, shortened: as §2
Canis familiaris [42] = test: Percent change in renal resistance in anesthetized dogs after infusion of compound at 60 nM/kg/min; assay type: functional, Canis lupus familiaris; conditions: in the assay text read “60 ng/kg/min” for “60 nM/kg/min”; procedure, shortened: as §3
Canis familiaris [43] = test: Percent change in renal resistance in anesthetized dogs after infusion of compound at 110 nM/kg/min; assay type: functional, Canis lupus familiaris; procedure, shortened: as §3
[44] = dose 1 mg/kg, in the assay text read “dosed at 1 mg/kg” for “dosed at 5 mg/kg”

Row | SMILES | Mean RBF (Canis familiaris [3]) | Mean RBF (Canis familiaris [4]) | Activity (Canis familiaris [9]) | Mean blood pressure (Canis familiaris [11]) | Mean blood pressure (Canis familiaris [12]) | Mean blood pressure (Canis familiaris [13]) | Mean blood pressure (Canis familiaris [14]) | Mean blood pressure (Canis familiaris [15]) | Mean HR (Canis familiaris [16]) | Mean HR (Canis familiaris [17]) | Mean HR (Canis familiaris [18]) | Mean HR (Canis familiaris [19]) | Mean HR (Canis familiaris [20]) | Mean LAF (Canis familiaris [21]) | Mean LAF (Canis familiaris [22]) | Mean LAF (Canis familiaris [23]) | Mean LAF (Canis familiaris [24]) | Mean LAF (Canis familiaris [25]) | Mean RBF (Canis familiaris [26]) | Mean RBF (Canis familiaris [27]) | also measured
1 | O=C(O)c1ccc(CCCC2SCC(=O)N2CCC2(O)CCCCC2)cc1 (stereo not drawn) | 233 mL/min | 242 mL/min | 322 mL/min | 105 mmHg | 89 mmHg | 97 mmHg | 101 mmHg | 98 mmHg | 122 beats min-1 | 169 beats min-1 | 144 beats min-1 | 131 beats min-1 | 136 beats min-1 | 486 mL/min | 597 mL/min | 521 mL/min | 492 mL/min | 477 mL/min | 179 mL/min | 211 mL/min | Change (Canis familiaris [1]): -24%; Change (Canis familiaris [2]): -28%; Activity (Canis familiaris [5]): 240 mL/min; Activity (Canis familiaris [6]): 148 mL/min; Activity (Canis familiaris [7]): 216 mL/min; Activity (Canis familiaris [8]): 142 mL/min; Activity (Canis familiaris [10]): 136 mL/min; Change (Canis familiaris [28]): 52%; Change (Canis familiaris [29]): 137%; Change (Canis familiaris [30]): 62%; Mean RBF (Canis familiaris [31]; [44]): 226 mL/min; Change (Canis familiaris [32]): -13%
2 | O=C(O)c1ccc(CCC[C@@H]2SCC(=O)N2CCC2(O)CCCCC2)cc1 | – | – | 146 mL/min | – | – | – | – | – | – | – | – | – | – | – | – | – | – | – | – | – | Activity (Canis familiaris [10]): 138 mL/min; Activity (Canis familiaris [33]): 147 mL/min; Activity (Canis familiaris [34]): 136 mL/min; Activity (Canis familiaris [35]): 151 mL/min; Activity (Canis familiaris [36]): 139 mL/min; Change (Canis familiaris [29]): 6%; Change (Canis familiaris [37]): 8%; Change (Canis familiaris [38]): 9%
3 | CCCCCC(O)CCN1C(=O)CSC1CCCc1ccc(C(=O)O)cc1 (stereo not drawn) | 183 mL/min | 159 mL/min | – | 118 mmHg | 108 mmHg | 116 mmHg | 116 mmHg | 116 mmHg | 103 beats min-1 | 118 beats min-1 | 107 beats min-1 | 92 beats min-1 | 84 beats min-1 | 546 mL/min | 560 mL/min | 625 mL/min | 521 mL/min | 510 mL/min | 201 mL/min | 241 mL/min | Mean RBF (Canis familiaris [31]; dose 5 mg/kg): 209 mL/min
4 | CCCCCC(O)CCN1C(=O)CSC1CCCCCCC(=O)O (stereo not drawn) | 116 mL/min | 111 mL/min | – | 123 mmHg | 146 mmHg | 140 mmHg | 133 mmHg | 132 mmHg | 126 beats min-1 | 79 beats min-1 | 85 beats min-1 | 82 beats min-1 | 76 beats min-1 | 420 mL/min | 424 mL/min | 432 mL/min | 427 mL/min | 386 mL/min | 181 mL/min | 110 mL/min | Mean RBF (Canis familiaris [31]; dose 5 mg/kg): 110 mL/min
5 | O=C(O)c1ccc(CCC[C@H]2SCC(=O)N2CCC2(O)CCCCC2)cc1 | – | – | 292 mL/min | – | – | – | – | – | – | – | – | – | – | – | – | – | – | – | – | – | Activity (Canis familiaris [39]): 155 mL/min; Activity (Canis familiaris [40]): 239 mL/min; Activity (Canis familiaris [5]): 289 mL/min; Activity (Canis familiaris [6]): 178 mL/min; Activity (Canis familiaris [10]): 143 mL/min; Change (Canis familiaris [29]): 104%; Change (Canis familiaris [41]): 54%; Change (Canis familiaris [30]): 62%
6 | O=C(O)CCCCCCC1SCC(=O)N1CCC1(O)CCCCC1 (stereo not drawn) | 176 mL/min | 160 mL/min | – | 59 mmHg | 74 mmHg | 92 mmHg | 100 mmHg | 104 mmHg | 180 beats min-1 | 185 beats min-1 | 113 beats min-1 | 94 beats min-1 | 88 beats min-1 | 772 mL/min | 742 mL/min | 530 mL/min | 510 mL/min | 388 mL/min | 97 mL/min | 150 mL/min | Mean RBF (Canis familiaris [31]; [44]): 199 mL/min
7 | CCCCC[C@H](O)/C=C/[C@H]1[C@H](O)CC(=O)[C@@H]1C/C=C\CCCC(=O)O [DINOPROSTONE] | – | – | – | – | – | – | – | – | – | – | – | – | – | – | – | – | – | – | – | – | Change (Canis familiaris [42]): -29%; Change (Canis familiaris [43]): -35%; Change (Canis familiaris [32]): -13%
